The list is not random: actives were taken first. Their share in the collection is about 2.5%.
MC4R ag barr: activates human MC4R beta-arrestin recruitment | U2OS MC4R beta-arrestin complementation, luminescence; percent of melanotan II response, DMSO zero | activation, % at 8.9 µM | 360,000 tested, 0.98% active | P32245;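 active = activation above a per-plate cutoff, the mean activation of sample wells on that plate plus 3 SD, cut at about 8% in these data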
MC4R antagonist: antagonists of human melanocortin 4 receptor (MC4R). P32245. MC4R-expressing cells, MTII-stimulated cAMP, LANCE TR-FRET. inhibition, % at 6.5 µM. 360,000 tested, 0.48% active. AID 540295;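 active = inhibition above its plate's cutoff, the mean of tested wells on that plate plus 3 SD, cut at about 29% in these data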;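 note: 0% = Melanotan II alone and 100% = Melanotan II plus saturating MCL0020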
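Assay system: U2OS cells stably expressing human melanocortin 4 receptor (MC4R) / Dosing: 6.5 µM / Timing: compound 30 min, challenge 1 h, detection 1 h / Measured by: Eu-cAMP/anti-cAMP TR-FRET, emission 671 nm / Replicates: singlicate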
NTR1 agonist: agonists of human neurotensin receptor NTR1; NTR1-U2OS beta-arrestin-GFP spot imaging, agonist mode; activation, % at 20 µM; P30989; 330,000 tested, 0.17% active;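 active = activation at or above 40% of the spot to cytoplasm intensity ratio, with at least 20 cells analyzed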;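 note: 0% = DMSO without peptide and 100% = 100 nM NTR1 peptide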
Rev-erbA mod: modulators of human Rev-erb alpha DNA binding; activity, % at 10 µM; P20393; 370,000 tested, 0.79% active; AID 1259318; Rev-erbα–FITC-DNA binding, fluorescence polarization, 90 min;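 active = activity above about 14%, limit read from the data; passing the limit was not always enough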;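 note: 0% = DMSO wells with 35 nM protein and 100% = DMSO wells with 750 nM protein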
Target sequence (P20393 whole entry, looked up): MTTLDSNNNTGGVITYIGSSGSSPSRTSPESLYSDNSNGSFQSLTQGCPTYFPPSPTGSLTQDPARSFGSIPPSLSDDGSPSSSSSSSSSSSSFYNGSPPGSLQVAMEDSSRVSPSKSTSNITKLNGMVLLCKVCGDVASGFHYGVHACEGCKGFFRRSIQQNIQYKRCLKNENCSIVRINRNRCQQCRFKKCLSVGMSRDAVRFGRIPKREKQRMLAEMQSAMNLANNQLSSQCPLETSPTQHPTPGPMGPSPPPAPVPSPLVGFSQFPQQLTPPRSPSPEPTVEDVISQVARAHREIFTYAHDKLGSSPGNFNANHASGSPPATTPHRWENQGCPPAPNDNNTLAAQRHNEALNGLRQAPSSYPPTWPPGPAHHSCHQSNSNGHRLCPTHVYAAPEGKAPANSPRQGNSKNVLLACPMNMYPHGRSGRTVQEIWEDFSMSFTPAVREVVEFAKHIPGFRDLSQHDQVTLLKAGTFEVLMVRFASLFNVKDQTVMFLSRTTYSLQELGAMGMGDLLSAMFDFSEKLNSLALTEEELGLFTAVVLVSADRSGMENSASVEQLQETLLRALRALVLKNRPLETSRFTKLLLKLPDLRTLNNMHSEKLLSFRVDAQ
PG9 binder: small molecules binding HIV-1 gp120 antibody PG9. TR-FRET gp120-PG9 antibody binding. inhibition, % at 6.7 µM. 360,000 tested, 0.43% active; in the data active = inhibition above about 8.5%
MC4R barr conf: human MC4R beta-arrestin agonism confirmation; AID 602192; U2OS MC4R beta-arrestin recruitment, luminescence; scaled DMSO 0%, Melanotan II 100%; activation, % at 8.9 µM; shares compounds with MC4R ag barr; 2,400 tested, 31% active;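 active = mean activation across replicates above the hit cutoff set in the earlier primary screen, cut at about 8% in these data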
MOR-DOR barr ag: activates mu-delta opioid heterodimer, MC4R agonist counter-screen. shares compounds with MC4R ag barr. U2OS PathHunter beta-arrestin, beta-gal luminescence; percent of deltorphin B response, DMSO zero. activation, % at 9.2 µM. 2,400 tested, 5.8% active;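 active = mean activation across replicates exceeds the hit threshold derived in the earlier primary screen, cut at about 18% in these data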;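 note: 100% = deltorphin B at 0.9 µM final and 0% = DMSO alone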
* hit, by the source's call; nt = no result shown.

SMILES	MC4R ag barr	MC4R antagonist	NTR1 agonist	Rev-erbA mod	PG9 binder	MC4R barr conf	MOR-DOR barr ag
Cc1ccc(C)c(OCC(=O)Nc2nonc2NC(=O)COc2cc(C)ccc2C)c1	19.2*	-10.4	3.8	-0.2	-0.1	7.0	6.7
CN(C)C(=O)NCCCC#Cc1ccccc1	nt	nt	nt	8.3	nt	nt	nt
O=C(Nc1nccs1)c1ccc(COc2c(F)c(F)cc(F)c2F)cc1	11.1*	14.9	4.5	3.6	-1.6	6.2	5.0
CCOc1cc(S(=O)(=O)Nc2cc(C)cc(C)c2)ccc1Cl	9.6*	-2.4	10.4	10.2	-3.3	5.7	8.3
CC(=O)Nc1ccc(NC(=O)CSc2nnc(-c3cc4ccccc4o3)n2C)cc1	-1.0	7.6	-1.6	2.8	-0.6	nt	nt
O=S1(=O)c2c(cccc2N2CCSCC2)Oc2ccccc2CN1Cc1cn(Cc2cccc(C(F)(F)F)c2)nn1	nt	nt	nt	6.0	nt	nt	nt
CCCC[C@H](C(=O)N(CC)c1ccccc1)[C@@H](O)c1ccc(Cl)cc1	nt	nt	nt	2.6	nt	nt	nt
C=CCn1c(SCC(=O)NC(=O)NCc2ccco2)nc2sc(CC)cc2c1=O	11.6*	-5.7	0.8	-7.0	0.5	1.9	3.1
C=CCn1c(SCC(=O)c2ccc(OC)cc2)nnc1-c1cc2cccc(OC)c2o1	53.3*	-4.7	4.8	0.8	0.1	11.9*	15.8
CCCCCCCCN1C(=O)[C@@H](CC(=O)NCC2CCCCC2)C[C@@]2(C(=O)OC)C1=C[C@H](COCc1ccccc1)O[C@@H]2C	nt	nt	nt	2.5	nt	nt	nt
COC(=O)C1=C(C)N(Cc2ccccc2C(F)(F)F)C(=NCc2ccc3c(c2)OCO3)NC1c1ccccc1C(F)(F)F (stereo not drawn)	nt	nt	nt	3.8	0.6	nt	nt
CCCn1c(SCC(=O)N2N=C3/C(=C/c4ccc(OC)cc4)CCCC3C2c2ccc(OC)cc2)n[nH]c1=O (stereo not drawn)	13.2*	6.4	9.2	-0.5	-3.5	13.6*	9.4
CCN(CC)c1ccc(/C=N/NC(=O)Cc2nnc(NC(=O)Nc3ccccc3)s2)cc1	11.2*	0.6	1.6	4.4	-0.9	0.3	2.1
Cc1ccc(NC(=O)OCCCN2C(=O)CCC23CCC(C)CC3)cc1 (stereo not drawn)	nt	nt	nt	1.9	nt	nt	nt
Cc1ccc(N2C(=O)CS/C2=N\C(=S)Nc2ccccc2)cc1	27.3*	5.1	0.5	-1.4	-45.7	1.6	9.4
COc1cccc2cc(C(=O)c3ccc([N+](=O)[O-])cc3)oc12	19.9*	4.9	-0.5	-8.0	-1.5	0.5	6.0
CSc1ccc(/C=C/C(=O)OCC(=O)c2ccc[nH]2)cc1	21.6*	5.3	-1.5	0.5	-1.4	-1.0	6.3
Cc1nc(NC(=O)c2cc3ccccc3o2)sc1C	1.1	-1.4	-0.7	-3.9	-1.8	nt	nt
COc1ccc(OC)c(NC(=S)NC(=O)c2ccc(Br)o2)c1	10.6*	11.8	0.6	-0.9	-33.7	3.1	19.2*
Cc1ccc2c(c1)-c1c(cnn1CC(=O)NCCc1ccccc1F)CO2	nt	nt	nt	-0.2	nt	nt	nt
CCOC(=O)c1c(CSC(=N)N)n(-c2ccc(C)cc2)c2cc(Br)c(OC(C)=O)cc12	29.2*	1.1	19.4	-2.9	-1.9	14.1*	51.0*
COc1ccc(/C=C/C(=O)Oc2ccc(/C=N/NC(=O)c3ccccc3)cc2)cc1OC	23.3*	4.8	11.5	-5.7	-3.0	-2.3	21.5*
CC(C)NC(=O)N(C)C[C@H]1Oc2c(NC(=O)Nc3ccc(C(F)(F)F)cc3)cccc2C(=O)N([C@H](C)CO)C[C@@H]1C	-0.7	12.9	16.3	7.5	-1.6	nt	nt
CCN(CC)S(=O)(=O)c1ccc(Cl)c(NC(=O)COc2ccc(OC)cc2)c1	30.6*	-11.4	0.3	0.7	0.0	17.0*	26.2*
CCN(CC)S(=O)(=O)c1ccc(-c2nnc(SCC(=O)Nc3ccc4c(c3)OCO4)o2)cc1	10.0*	4.0	1.8	0.7	-0.6	2.5	5.4
SMILES	MC4R ag barr	MC4R antagonist	NTR1 agonist	Rev-erbA mod	PG9 binder	MC4R barr conf	MOR-DOR barr ag
CCNC(=S)N/N=C/c1cc(Br)cc(Br)c1OC	11.6*	23.6	9.2	-0.2	-3.4	1.7	7.7
COCCCN1CCN(C2Cc3ccccc3Sc3ccc(Cl)cc32)CC1 (stereo not drawn)	12.8*	2.9	12.6	2.9	-0.8	1.3	11.4
CC(=O)Nc1ccc(S(=O)(=O)NCC2CCN(C(=O)C(=O)c3cc4ccccc4o3)CC2)cc1	nt	nt	nt	-5.8	-1.2	nt	nt
O=C1C(C=Nc2ccccc2O)=C(O)c2ccccc21	3.9	-6.7	1.9	2.8	-2.0	nt	nt
CN(CCO)c1cccc2c1S(=O)(=O)N(Cc1cn(Cc3cccc(F)c3)nn1)Cc1ccccc1O2	nt	nt	nt	0.8	nt	nt	nt
CCN(CC)S(=O)(=O)c1ccc(C)c(NC(=O)COc2ccc(Cl)cc2Br)c1	9.7*	-16.6	3.7	5.4	-2.0	28.9*	39.9*
COC(=O)c1cccc(OC[C@@H](O)CN2CCC(C(O)(c3ccccc3)c3ccccc3)CC2)c1	nt	nt	nt	2.2	nt	nt	nt
COc1ccc(-c2cc3c(=O)n(CC(=O)NCCCc4ccccc4)ncn3n2)cc1	0.1	9.3	0.9	9.4	-0.6	nt	nt
O=[N+]([O-])c1cccc(N/N=C/c2cc([N+](=O)[O-])ccc2O)c1	10.6*	-10.3	7.9	-7.4	-0.9	-5.6	3.2
CCOc1cccc(N2C(=O)CC(NNC(=O)c3ccc(Br)o3)C2=O)c1 (stereo not drawn)	-0.9	11.2	0.3	-0.8	-3.0	nt	nt
FC(F)(F)c1cccc(Cn2c3[n+](c4ccc(C(F)(F)F)cc42)CCCCC3)c1	0.4	14.0	-0.4	2.0	1.7	nt	nt
O=C(C[C@H]1C(=O)N(c2ccccc2)C[C@@H]1Cc1ccccc1)Nc1ccc(Br)cc1	13.8*	9.8	nt	1.8	-1.5	1.3	4.2
COc1ccc2nc(NC(=O)Nc3ccccc3)sc2c1	2.8	6.3	0.3	-11.4	-0.5	nt	nt
NC(CCc1ccccc1)c1csc(Nc2ccc(C(F)(F)F)cn2)n1 (stereo not drawn)	17.0*	-7.4	nt	3.0	2.5	2.5	10.8
CCc1cc2cc(C)ccc2nc1SCC(=O)N1CCN(C(=O)c2ccco2)CC1	0.9	5.4	2.0	0.9	0.1	nt	nt
O=C(Nc1ccccc1)Nc1nc2ncccn2c1-c1ccc(C(F)(F)F)cc1	nt	nt	nt	-0.7	nt	nt	nt
C[C@H]1[C@@H](OC(=O)Nc2cccc(Cl)c2)CC[C@@]23CCCN2C(=O)CCC[C@@H]13	nt	nt	nt	-3.8	nt	nt	nt
CCCCc1ccc2nc(NC(=O)c3cccs3)sc2c1	nt	nt	nt	-4.9	nt	nt	nt
O=[N+]([O-])c1cccc(-c2nc(-c3ccccc3)c(-c3cccs3)[nH]2)c1	-0.4	7.1	13.9	3.5	1.1	nt	nt
N#Cc1nc(-c2ccc(OCc3ccc(Cl)cc3)cc2)oc1NCc1cccnc1	14.6*	-0.9	4.1	-3.2	1.5	7.8	2.4

Source: PubChem (several laboratories)
